The target of series [1] is T1, Cytochrome P450 3A (Homo sapiens, UniProt P08684+P20815+Q9HB55+P24462). Nature of the series: Time-dependent inhibition of CYP3A in human liver microsomes assessed as testosterone 6-hydroxylation using testosterone as substrate measured after 25-fold diution by LC-MS/MS analysis in presence of NADPH. It counts as ADME. The method, boiled down:
(§1)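 Pooled HLM (16 donors, mixed gender) preincubated in duplicate with carfilzomib 0, 0.5, 1, 3, 5 and 8 µM plus NADPH-generating system (1 mM NADP, 5 mM glucose-6-phosphate, 1 unit/mL G6PDH) for 0–30 min. Microsomal protein in preincubation: 2.5 mg/mL (testosterone) or 1.25 mg/mL (midazolam). Aliquots then diluted 25-fold into 50 mM potassium phosphate, 3 mM MgCl2, 1 mM EDTA, pH 7.4. Residual activity measured over 5 min with testosterone 200 µM or midazolam 40 µM plus NADPH-generating mixture, 37°C. KI and kinact derived.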

For series [2], the target named is CYP3A (Homo sapiens, UniProt P08684+P20815+P24462+Q9HB55). Nature of the series: Inhibition of CYP3A in human liver microsomes assessed as substrate metabolite formation using midazolam as substrate preincubated with microsomes for 30 mins prior to substrate addition measured after 5 mins by LC-MS/MS analysis. The class given is ADME. The settings on record: probe midazolam. The essentials: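 HLM (16-donor pool) were preincubated 30 min with carfilzomib 0.01–10 µM before addition of midazolam or testosterone at about Km. Metabolite formation was measured by LC-MS/MS after 5 min, in duplicate, relative to 0.5% acetonitrile controls.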

The target in series [3] is T2, Cytochrome P450 2C8 (Homo sapiens, UniProt P10632).
T2 sequence (P10632 whole entry): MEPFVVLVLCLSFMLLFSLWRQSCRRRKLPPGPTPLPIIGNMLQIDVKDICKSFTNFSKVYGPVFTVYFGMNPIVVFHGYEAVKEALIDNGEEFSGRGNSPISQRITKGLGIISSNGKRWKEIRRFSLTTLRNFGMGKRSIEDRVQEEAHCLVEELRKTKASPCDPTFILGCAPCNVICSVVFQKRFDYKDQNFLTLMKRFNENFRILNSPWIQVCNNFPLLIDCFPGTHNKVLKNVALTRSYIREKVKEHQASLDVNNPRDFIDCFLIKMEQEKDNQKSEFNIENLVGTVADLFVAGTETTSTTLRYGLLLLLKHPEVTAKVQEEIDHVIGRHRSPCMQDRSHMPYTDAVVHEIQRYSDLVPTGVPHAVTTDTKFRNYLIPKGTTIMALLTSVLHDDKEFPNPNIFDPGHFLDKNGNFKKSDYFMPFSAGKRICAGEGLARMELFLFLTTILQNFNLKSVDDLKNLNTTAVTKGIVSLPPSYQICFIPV
Description: Inhibition of CYP2C8 in human liver microsomes using amodiaquine as substrate after 5 mins by LC-MS/MS analysis. It counts as ADME. The method, boiled down:
(§2)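 Pooled HLM from 16 donors were incubated at 37°C in duplicate with carfilzomib 0.01–10 µM and probe substrate at about its Km. Substrates were phenacetin, amodiaquine, diclofenac, S-mephenytoin, dextromethorphan, testosterone and midazolam. Protein was 0.1 mg/mL, or 0.05 mg/mL with midazolam. Reactions ran 5 min without preincubation, then were quenched with acetonitrile. Metabolites were measured by LC-MS/MS relative to 0.5% acetonitrile controls.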

Series [4] addresses T1, Cytochrome P450 3A. Description: Decrease in CYP3A activity in rifampin-treated human hepatocytes assessed as 6-betahydroxytestosterone formation using testosterone as substrate at 2.5 uM after 30 mins by LC-MS/MS analysis. It counts as ADME, cell-based, Hepatocyte. The settings on record: 0.5 h. The essentials:
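Hepatocytes induced 3 days with 20 µM rifampicin were exposed to fresh medium containing 2.5 µM carfilzomib for 30 min and washed once. They were then incubated with testosterone 200 µM, and 6β-hydroxytestosterone was measured by LC-MS/MS.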

In series [5] the target is Cytochrome P450 3A4 (Homo sapiens, UniProt P08684). Description: Decrease in CYP3A4 activity in human hepatocytes assessed as 6-betahydroxytestosterone formation using testosterone as substrate at 2.5 uM incubated for 3 days prior to substrate challenge for 30 mins by LC-MS/MS analysis. The class given is ADME, cell-based, Hepatocyte. The settings on record: 0.5 h. The essentials:
(§3)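 Hepatocytes from 3 donors were plated on collagen I and cultured 2 days, then treated 3 days with carfilzomib (0.1–2.5 µM), 0.08% DMSO, rifampicin 20 µM or β-naphthoflavone 20 µM, renewed daily. Cells were then incubated in serum-free medium in triplicate with testosterone 200 µM (CYP3A, 30 min, 6β-hydroxytestosterone) or phenacetin 100 µM (CYP1A2, 60 min, acetaminophenol). Products were measured by LC-MS/MS and expressed relative to DMSO.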

Series [6] relates to CYP3A. Description: Decrease in CYP3A gene expression in human hepatocytes at 2.5 uM after 3 days by qPCR analysis. It counts as ADME, cell-based, Hepatocyte. The method, boiled down:
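Hepatocytes were treated 3 days with carfilzomib (0.1–2.5 µM) or 0.08% DMSO, renewed daily. CYP3A mRNA was measured in 3 donors and CYP1A2 mRNA in one additional donor, both by qPCR. Values are triplicate means relative to DMSO.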
Background: In qPCR the cycle at which signal appears reflects the starting amount.

Series [7] is described as follows: Drug metabolism in pooled human hepatocytes assessed as disapperance rate at 1 uM by LC-MS/MS analysis. The class given is ADME, cell-based, Hepatocyte. The essentials:
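Pooled human hepatocytes in suspension (~0.5 x 10^6 viable cells/mL) were incubated with 1 µM carfilzomib at 37°C under 5% CO2, with or without isoform-selective CYP chemical inhibitors. Reactions were quenched with acetonitrile at 0, 15, 30, 60 and 120 min. Carfilzomib was quantified by non-validated LC-MS/MS after protein precipitation.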

The target of series [8] is T1, Cytochrome P450 3A. Nature of the series: Decrease in CYP3A activity in human hepatocytes assessed as 6-betahydroxytestosterone formation using testosterone as substrate incubated for 3 days prior to substrate challenge for 30 mins by LC-MS/MS analysis. It counts as ADME, cell-based, Hepatocyte. As to conditions: 0.5 h; call rule not given here. The essentials: as §3
The nature of series [9]: Drug excretion in urine of human multiple myeloma patient with normal renal function at 15 mg/m'2, iv on days 1, 2, 8, 9, 15 and 16 of 28-day cycle over 2 to 10 mins by LC-MS/MS analysis relative to total drug dose. The class given is ADME, organism-based. The settings on record: read-out: Drug excretion. The method, boiled down:
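Urine was collected 0–5 h and 5–24 h after dosing on Cycle 1 Day 1, with acetonitrile added at 25% of sample volume. Carfilzomib and metabolites were quantified by LC-MS/MS (carfilzomib and M15 4.00–2000 ng/mL, M14 10.0–5000 ng/mL) and expressed as percent of dose.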

Series [10] has as its target T1, Cytochrome P450 3A. Nature of the series: Time-dependent inhibition of CYP3A in human liver microsomes assessed as midazolam 1'-hydroxylation using midazolam as substrate measured after 25-fold diution by LC-MS/MS analysis in presence of NADPH. It counts as ADME. The essentials:
as §1
In general terms: Microsomes from liver hold many membrane-bound enzymes, among them those of drug oxidation.

Series [11] relates to Plasma. Description: Drug metabolism in plasma of human multiple myeloma patient assessed as morpholino-hPhe metabolite formation at 15 mg/m'2, iv administered as single dose measured within first 30 mins after end of drug infusion by LC-MS/MS analysis. The settings on record: in vivo, 0.5 h. The class given is ADME, organism-based. The method, boiled down:
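Patients with multiple myeloma received a single 15 mg/m2 carfilzomib dose. Plasma was sampled pre-dose, at end of infusion, at 5, 15, 30 min and at 1, 1.5, 2, 4, 6, 24 h. Samples were protein-precipitated and analyzed by LC-MS/MS (metabolites 0.500–500 ng/mL) with deuterated internal standards.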

The target of series [12] is Cytochrome P450 2C9 (Homo sapiens, UniProt P11712). Nature of the series: Inhibition of CYP2C9 in human liver microsomes using diclofenac as substrate after 5 mins by LC-MS/MS analysis. The class given is ADME. The essentials:
as §2

The structures appear in SMILES notation.

Sequence of Cytochrome P450 2C9 (P11712 whole entry): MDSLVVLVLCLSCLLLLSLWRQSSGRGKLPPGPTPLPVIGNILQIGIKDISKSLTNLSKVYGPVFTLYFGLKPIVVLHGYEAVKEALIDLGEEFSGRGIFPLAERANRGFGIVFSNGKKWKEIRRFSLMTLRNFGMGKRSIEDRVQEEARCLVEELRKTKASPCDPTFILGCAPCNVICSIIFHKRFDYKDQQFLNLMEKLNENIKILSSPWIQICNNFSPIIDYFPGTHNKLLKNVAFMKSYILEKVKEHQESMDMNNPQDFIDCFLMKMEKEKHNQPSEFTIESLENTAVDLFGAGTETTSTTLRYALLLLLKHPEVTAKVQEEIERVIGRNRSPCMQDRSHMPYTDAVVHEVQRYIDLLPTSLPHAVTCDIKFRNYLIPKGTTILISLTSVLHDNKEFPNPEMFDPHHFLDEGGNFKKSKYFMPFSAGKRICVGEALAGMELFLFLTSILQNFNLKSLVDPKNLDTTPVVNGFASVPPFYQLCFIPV
Sequence of Cytochrome P450 3A4 (P08684 whole entry): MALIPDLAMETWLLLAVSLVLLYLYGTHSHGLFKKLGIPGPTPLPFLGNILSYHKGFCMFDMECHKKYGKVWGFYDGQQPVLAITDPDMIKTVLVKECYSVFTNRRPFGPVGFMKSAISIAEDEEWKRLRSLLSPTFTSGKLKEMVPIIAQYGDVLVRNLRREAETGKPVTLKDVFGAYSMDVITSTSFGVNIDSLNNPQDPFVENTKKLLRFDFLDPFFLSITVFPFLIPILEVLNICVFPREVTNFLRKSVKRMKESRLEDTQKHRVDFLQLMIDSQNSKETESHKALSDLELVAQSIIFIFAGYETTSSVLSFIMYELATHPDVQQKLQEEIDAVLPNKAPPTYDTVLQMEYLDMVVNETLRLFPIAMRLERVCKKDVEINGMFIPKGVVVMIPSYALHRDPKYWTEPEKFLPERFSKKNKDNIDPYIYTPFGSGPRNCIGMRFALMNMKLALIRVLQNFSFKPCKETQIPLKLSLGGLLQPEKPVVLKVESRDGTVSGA

Usually IC50 stands for the concentration at which inhibition is half-maximal. In general, inhibition refers to the share of the control response that was lost under treatment. Regarding `CC(C)C[C@H](NC(=O)[C@H](CCc1ccccc1)NC(=O)CN1CCOCC1)C(=O)N[C@@H](Cc1ccccc1)C(=O)N[C@@H](CC(C)C)C(=O)[C@@]1(C)CO1` [CARFILZOMIB], the “inhibition (INH)” value is “Active” in series [1]; 14% in series [4]; 45% in series [5]; “Dose-dependent effect” in series [8]; “Active” in [10]. Moreover, the IC50 at 5 min in series [2] is 0.49 µM. Moreover, the IC50 in series [3] and in series [12] was above 10 µM throughout. The compound further gave an inhibition at 72 h, 2.5 µM in series [6] above 95%. In addition, the Drug metabolism is 0.015 min⁻¹ in series [7] and “metabolite_detected” in [11]. The dose excreted in series [9] is below 1%.

Values taken from ChEMBL document CHEMBL3526139, “Clinical pharmacokinetics, metabolism, and drug-drug interaction of carfilzomib” (Drug Metab Dispos, 2013).
